# Measurements published in ChEMBL document CHEMBL2321652, “Design and synthesis of HIV-1 protease inhibitors for a long-acting injectable drug application” (Bioorg Med Chem Lett, 2013).
# Tests used:
# [1] = Cytotoxicity against human MT4 cells; assay type: cell-based
# [2] = system: Human immunodeficiency virus 1; assay: Antiviral activity against wild type Human immunodeficiency virus 1 3B infected in human MT4 cells assessed as inhibition of viral replication; assay type: functional, organism-based
# Method in brief: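 EC50 values are averages of at least two independent experiments (typically three to four), each run in quadruplicate. For the serum-shifted line, the same antiviral assay includes 50% human serum, used as a functional measure of plasma protein binding.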
# [3] = Plasma clearance in rat at 2 mg/kg, iv; assay type: ADME, organism-based; set-up: dose 2 mg/kg, route intravenous
# Method in brief: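 Single intravenous dose of 2 mg/kg in rats. The formulation is typically 1 mg/mL in PEG400/ethanol/saline (70/20/10). Clearance values are averages from two or three animals. High is >3 L/h/kg (>70% liver blood flow) and low is <1.3 L/h/kg (<30%).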
# [4] = system: Human immunodeficiency virus 1; assay: Antiviral activity against wild type Human immunodeficiency virus 1 3B infected in human MT4 cells assessed as inhibition of viral replication in presence of 50% human serum
# [5] = Drug metabolism in human liver microsomes at 1 uM after 15 mins; assay type: ADME, Microsome; details: read-out: Drug metabolism
# Method in brief: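 Human liver microsome incubation at 37 °C for 15 min with compound at 1 µM; turnover expressed as percent of compound metabolized.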
SMILES,CC50 [1] [nM],EC50 [2] [nM],clearance [3] [mL/min/kg],EC50 [4] [nM],"metabolised at 0.25 h, 1 µM [5] [%]"
Cc1cccc(C)c1OCC(=O)N[C@@H](Cc1ccccc1)[C@@H](O)C[C@H](Cc1ccccc1)NC(=O)[C@H](C(C)C)N1CCCNC1=O [LOPINAVIR],> 10000,13,–,–,–
COC(=O)N[C@H](C(=O)N[C@@H](Cc1ccc(-c2ccc(OC)nc2)cc1)[C@@H](O)C[C@@H](Cc1ccccc1F)C(=O)N[C@H]1c2cc(C)ccc2OC[C@H]1O)C(C)(C)C,> 10000,0.9,46.7,7.7,63
COC(=O)N[C@H](C(=O)N[C@@H](Cc1ccc(-c2ccc(OC)nc2)cc1)[C@@H](O)C[C@@H](Cc1ccccc1F)C(=O)N[C@H]1c2cccc(Cl)c2OC[C@H]1O)C(C)(C)C,> 10000,2.4,65,5.3,47
COC(=O)N[C@H](C(=O)N[C@@H](Cc1ccc(-c2ccc(OC)nc2)cc1)[C@@H](O)C[C@@H](Cc1ccccc1F)C(=O)N[C@H]1c2cc(C)cc(F)c2OC[C@H]1O)C(C)(C)C,> 10000,2.8,83.3,9.8,48
COC(=O)N[C@H](C(=O)N[C@@H](Cc1ccc(-c2ccc(OC)nc2)cc1)[C@@H](O)C[C@@H](Cc1ccccc1F)C(=O)N[C@H]1c2ccccc2OC[C@H]1O)C(C)(C)C,> 10000,2.5,96.7,6.6,72
COC(=O)N[C@H](C(=O)N[C@@H](Cc1ccc(-c2ccc(OC)nc2)cc1)[C@@H](O)C[C@@H](Cc1cccc(OC(F)(F)F)c1)C(=O)N[C@H]1[C@H](C)CCC[C@H]1O)C(C)(C)C,> 10000,0.9,90,3.2,94
COC(=O)N[C@H](C(=O)N[C@@H](Cc1ccc(-c2ccc(OC)nc2)cc1)[C@@H](O)C[C@@H](Cc1ccccc1F)C(=O)N[C@H]1c2cc(Cl)cc(F)c2OC[C@H]1O)C(C)(C)C,> 10000,4.1,–,16,23
COC(=O)N[C@H](C(=O)N[C@@H](Cc1ccc(-c2ccc(OC)nc2)cc1)[C@@H](O)C[C@@H](Cc1ccccc1Cl)C(=O)N[C@H]1c2cc(Cl)ccc2OC[C@H]1O)C(C)(C)C,> 10000,3.9,23.3,13,5
COC(=O)N[C@H](C(=O)N[C@@H](Cc1ccc(-c2ccc(OC)nc2)cc1)[C@@H](O)C[C@@H](Cc1ccccc1F)C(=O)N[C@H]1c2cccc(F)c2OC[C@H]1O)C(C)(C)C,> 10000,2.8,88.3,6.9,98
COC(=O)N[C@H](C(=O)N[C@@H](Cc1ccc(-c2ccc(OC)nc2)cc1)[C@@H](O)C[C@@H](Cc1ccccc1F)C(=O)N[C@H]1CCCC[C@H]1O)C(C)(C)C,> 10000,1.8,86.7,5.9,99
COC(=O)N[C@H](C(=O)N[C@@H](Cc1ccc(-c2ccc(OC)nc2)cc1)[C@@H](O)C[C@@H](Cc1ccccc1Cl)C(=O)N[C@H]1[C@H](C)CCC[C@H]1O)C(C)(C)C,> 10000,1.1,70,7.1,99
COC(=O)N[C@H](C(=O)N[C@@H](Cc1ccc(-c2ccc(OC)nc2)cc1)[C@@H](O)C[C@@H](Cc1ccccc1F)C(=O)N[C@H]1c2cc(Cl)ccc2OC[C@H]1O)C(C)(C)C,> 10000,2.7,7.83,14,23
COC(=O)N[C@H](C(=O)N[C@@H](Cc1ccc(-c2ccc(OC)nc2)cc1)[C@@H](O)C[C@@H](Cc1cccc(OC(F)(F)F)c1)C(=O)N[C@H]1c2cc(Cl)ccc2OC[C@H]1O)C(C)(C)C,> 10000,4.2,–,24,0
